In ChEMBL document CHEMBL3621107, “Ring fusion strategy for synthesis and lead optimization of sulfur-substituted anthra[1,2-c][1,2,5]thiadiazole-6,11-dione derivatives as promising scaffold of antitumor agents” (Eur J Med Chem, 2015):

Assays:
Format in all cases: functional
Malme-3M = assay: Cytotoxicity against human MALME-3M cells assessed as cell growth at 10 uM after 48 hrs by SRB assay relative to control; conditions: read-out: Activity
How it was run: (§1)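 First-stage NCI-60 screen by the NCI Developmental Therapeutics Program. Each compound was tested once at a single concentration of 10 μM against the 60-cell-line panel. Growth percentage was reported for each cell line.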

SK-MEL-2 = assay: Cytotoxicity against human SK-MEL-2 cells assessed as cell growth at 10 uM after 48 hrs by SRB assay relative to control; conditions: SK-MEL-2, 48 h, read-out: Activity
How it was run: (§2)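 First-stage NCI DTP one-dose screen against the 60 human tumour cell line panel. Compounds were tested at a single 10 μM level, and results are given as growth percentage.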

SK-MEL-5 = assay: Cytotoxicity against human SK-MEL-5 cells assessed as cell growth at 10 uM after 48 hrs by SRB assay relative to control; conditions: SK-MEL-5, 48 h, read-out: Activity; how it was run: as §2
UACC-62 = assay: Cytotoxicity against human UACC62 cells assessed as cell growth at 10 uM after 48 hrs by SRB assay relative to control; conditions: UACC-62, 48 h, read-out: Activity
How it was run: (§3)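 NCI-60 one-dose screen run by NCI DTP: each cell line exposed to a single 10 µM dose, and percentage growth recorded against untreated growth.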

IGROV-1 = assay: Cytotoxicity against human IGROV1 cells assessed as cell growth at 10 uM after 48 hrs by SRB assay relative to control; conditions: IGROV-1, 48 h, read-out: Activity; how it was run: as §1
OVCAR-3 = assay: Cytotoxicity against human OVCAR3 cells assessed as cell growth at 10 uM after 48 hrs by SRB assay relative to control; conditions: OVCAR-3, 48 h, read-out: Activity; how it was run: as §2
OVCAR-4 = assay: Cytotoxicity against human OVCAR4 cells assessed as cell growth at 10 uM after 48 hrs by SRB assay relative to control; conditions: OVCAR-4, 48 h, read-out: Activity; how it was run: as §2
OVCAR-5 = assay: Cytotoxicity against human OVCAR5 cells assessed as cell growth at 10 uM after 48 hrs by SRB assay relative to control; conditions: OVCAR-5, 48 h, read-out: Activity; how it was run: as §2
NCI/ADR-RES = assay: Cytotoxicity against human NCI/ADR-RES cells assessed as cell growth at 10 uM after 48 hrs by SRB assay relative to control; conditions: read-out: Activity; how it was run: as §2
786-0 = assay: Cytotoxicity against human 786-0 cells assessed as cell growth at 10 uM after 48 hrs by SRB assay relative to control; conditions: 786-0, 48 h, read-out: Activity; how it was run: as §1
ACHN = assay: Cytotoxicity against human ACHN cells assessed as cell growth at 10 uM after 48 hrs by SRB assay relative to control; conditions: read-out: Activity; how it was run: as §1
RXF 393 = assay: Cytotoxicity against human RXF393 cells assessed as cell growth at 10 uM after 48 hrs by SRB assay relative to control; conditions: RXF 393, 48 h, read-out: Activity; how it was run: as §2
TK-10 = assay: Cytotoxicity against human TK10 cells assessed as cell growth at 10 uM after 48 hrs by SRB assay relative to control; conditions: TK-10, 48 h, read-out: Activity; how it was run: as §3
MDA-MB-231 = assay: Cytotoxicity against human MDA-MB-231 cells assessed as cell growth at 10 uM after 48 hrs by SRB assay relative to control; conditions: MDA-MB-231, 48 h, read-out: Activity; how it was run: as §2
[1] = Cytotoxicity against human Hs578T cells assessed as cell growth at 10 uM after 48 hrs by SRB assay relative to control; conditions: Hs-578T, read-out: Activity; how it was run: as §1
T47D = assay: Cytotoxicity against human T47D cells assessed as cell growth at 10 uM after 48 hrs by SRB assay relative to control; conditions: read-out: Activity; how it was run: as §3
MDA-MB-468 = assay: Cytotoxicity against human MDA-MB-468 cells assessed as cell growth at 10 uM after 48 hrs by SRB assay relative to control; conditions: MDA-MB-468, 48 h, read-out: Activity; how it was run: as §2
HL-60(TB) = assay: Cytotoxicity against human HL-60(TB) cells assessed as cell growth at 10 uM after 48 hrs by SRB assay relative to control; conditions: HL-60, 48 h, read-out: Activity
How it was run: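 NCI Developmental Therapeutics Program 60-cell-line screen, first stage: a single dose of 10 μM against the panel, reported as percentage growth.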

MOLT-4 = assay: Cytotoxicity against human MOLT4 cells assessed as cell growth at 10 uM after 48 hrs by SRB assay relative to control; conditions: MOLT-4, 48 h, read-out: Activity; how it was run: as §2
NCI-H322M = assay: Cytotoxicity against human NCI-H322M cells assessed as cell growth at 10 uM after 48 hrs by SRB assay relative to control; conditions: read-out: Activity; how it was run: as §2
NCI-H460 = assay: Cytotoxicity against human NCI-H460 cells assessed as cell growth at 10 uM after 48 hrs by SRB assay relative to control; conditions: NCI-H460, 48 h, read-out: Activity; how it was run: as §2
COLO 205 = assay: Cytotoxicity against human COLO205 cells assessed as cell growth at 10 uM after 48 hrs by SRB assay relative to control; conditions: COLO 205, 48 h, read-out: Activity; how it was run: as §1
HCT-15 = assay: Cytotoxicity against human HCT15 cells assessed as cell growth at 10 uM after 48 hrs by SRB assay relative to control; conditions: HCT-15, 48 h, read-out: Activity; how it was run: as §1
HT-29 = assay: Cytotoxicity against human HT-29 cells assessed as cell growth at 10 uM after 48 hrs by SRB assay relative to control; conditions: HT-29, 48 h, read-out: Activity; how it was run: as §1
SF-268 = assay: Cytotoxicity against human SF268 cells assessed as cell growth at 10 uM after 48 hrs by SRB assay relative to control; conditions: SF-268, 48 h, read-out: Activity; how it was run: as §2
SNB-75 = assay: Cytotoxicity against human SNB75 cells assessed as cell growth at 10 uM after 48 hrs by SRB assay relative to control; conditions: SNB-75, 48 h, read-out: Activity; how it was run: as §3
LOX IMVI = assay: Cytotoxicity against human LOXIMVI cells assessed as cell growth at 10 uM after 48 hrs by SRB assay relative to control; conditions: read-out: Activity; how it was run: as §1
CAKI-1 = assay: Cytotoxicity against human Caki1 cells assessed as cell growth at 10 uM after 48 hrs by SRB assay relative to control; conditions: CAKI-1, 48 h, read-out: Activity; how it was run: as §1
[2] = Cytotoxicity against human EKVX cells assessed as cell growth at 10 uM after 48 hrs by SRB assay relative to control; conditions: read-out: Activity; how it was run: as §1
SF-295 = assay: Cytotoxicity against human SF295 cells assessed as cell growth at 10 uM after 48 hrs by SRB assay relative to control; conditions: SF-295, 48 h, read-out: Activity; how it was run: as §2

Row | SMILES | growth at 10 µM (Malme-3M) | growth at 10 µM (SK-MEL-2) | growth at 10 µM (SK-MEL-5) | growth at 10 µM (UACC-62) | growth at 10 µM (OVCAR-3) | growth at 10 µM (OVCAR-5) | growth at 10 µM (NCI/ADR-RES) | growth at 10 µM (786-0) | growth at 10 µM (ACHN) | growth at 10 µM (RXF 393) | growth at 10 µM (TK-10) | growth at 10 µM (MDA-MB-231) | growth at 10 µM [1] | growth at 10 µM (T47D) | growth at 10 µM (MDA-MB-468) | growth at 10 µM (HL-60(TB)) | growth at 10 µM (MOLT-4) | growth at 10 µM (NCI-H460) | growth at 10 µM (COLO 205) | growth at 10 µM (HCT-15) | also measured
1 | O=C1c2ccccc2C(=O)c2c1cc(SCc1ccc(Cl)cc1)c1nsnc21 | 86.4% | 110% | 89.6% | 102% | 113% | 104% | 95.7% | 118% | 94.3% | 105% | 122% | 95.2% | 88.6% | 83.8% | 83.4% | 57.4% | 22.7% | 105% | 99.9% | 97.9% | growth at 10 µM (IGROV-1): 84.2%; growth at 10 µM (OVCAR-4): 84.2%; growth at 10 µM (NCI-H322M): 94.1%; growth at 10 µM (HT-29): 96.4%; growth at 10 µM (SF-268): 107%; growth at 10 µM (SNB-75): 63.4%; growth at 10 µM (LOX IMVI): 86.7%
2 | O=C1c2ccccc2C(=O)c2c1cc(Sc1ccc(F)cc1F)c1nsnc21 | 39.5% | 51.8% | 48.5% | 53.3% | -52.3% | 110% | -26.2% | 3.74% | 34.9% | 36.7% | 112% | -9.73% | 50.1% | -28.6% | -87% | -37.7% | -41.6% | 83.6% | 104% | 45.8% | growth at 10 µM (CAKI-1): 24%; growth at 10 µM [2]: 98.1%; growth at 10 µM (HT-29): 102%; growth at 10 µM (SF-268): 8.47%; growth at 10 µM (SF-295): 68.8%; growth at 10 µM (SNB-75): 42.9%; growth at 10 µM (LOX IMVI): -42%
3 | Cc1ccccc1Sc1cc2c(c3nsnc13)C(=O)c1ccccc1C2=O | 96.8% | 73.3% | 87.5% | 90.7% | 5.3% | 126% | 59.5% | 100% | 89.8% | 95.9% | 123% | 60.7% | 83.7% | 51.9% | 53.7% | 79.5% | 67.3% | 88.9% | 99.2% | 38.6% | growth at 10 µM (IGROV-1): 80.1%; growth at 10 µM (CAKI-1): 81.5%; growth at 10 µM [2]: 105%; growth at 10 µM (HT-29): 104%; growth at 10 µM (SF-268): 74.7%; growth at 10 µM (SF-295): 105%; growth at 10 µM (SNB-75): 76.3%; growth at 10 µM (LOX IMVI): 30%
